# Assay results from different studies.
# Compare with care: the assays were run in different laboratories.
# PFF0160c: Dihydroorotate dehydrogenase (quinone), mitochondrial (PFF0160c, Plasmodium falciparum, UniProt Q08210)
# PFF0160c E182D: Dihydroorotate dehydrogenase (quinone), mitochondrial (PFF0160c, Plasmodium falciparum, UniProt Q08210, E182D)
# PROC: Vitamin K-dependent protein C (PROC, Homo sapiens, UniProt P04070)
SMILES,target,test,IC50
Cc1nc(NC2CCc3ccc(Br)cc3C2)c2c(C)noc2n1 (stereo not shown),PFF0160c,"enzyme activity, inhibitor, absorbance",22 nM
CCc1nc2nc(C)cc(Nc3ccc(F)c(Cl)c3)n2n1,PFF0160c E182D,"enzyme activity, inhibitor, absorbance",> 10000 nM
Cc1nc(C(C)NC(=O)c2[nH]cc(Cc3ccc(C(F)(F)F)nc3)c2C)c[nH]1 (stereo not shown),PFF0160c,"enzyme activity, inhibitor, absorbance",1300 nM
Cc1nc(Nc2ccc(C(F)(F)F)nc2)c2c(C)noc2n1,PFF0160c,"enzyme activity, inhibitor, absorbance",150 nM
CC(C)C[C@@H]1C(=O)N[C@H]([C@@H](C)O)C(=O)N[C@H](C)[C@@H](C)C(=O)O[C@@H](Cc2ccccc2)C(=O)N(C)[C@@H](C(C)C)C(=O)N2CCC[C@H]2C(=O)N(C)[C@H](Cc2ccccc2)C2=N[C@@H](CS2)C(=O)N[C@H](C)C2=N[C@@H](CS2)C(=O)N1C,PROC,"enzyme activity, inhibitor",66600 nM
CCOC(=O)c1[nH]cc(Cc2cccc3ncoc23)c1C,PFF0160c,"enzyme activity, inhibitor, absorbance",100 nM
CN(C)S(=O)(=O)c1ccc(Sc2ccccc2)c(C(=O)N2CCCC(C(N)=O)C2)c1 (stereo not shown),PFF0160c E182D,"enzyme activity, inhibitor, absorbance",2560 nM
Cc1noc2nc(C(F)(F)F)nc(Nc3ccc(C(F)(F)F)cc3)c12,PFF0160c,"enzyme activity, inhibitor, absorbance",610 nM
Cc1c(C2(c3ccc(C(F)(F)F)cc3F)CC2)c[nH]c1C(=O)NC(C)c1nc[nH]n1 (stereo not shown),PFF0160c,"enzyme activity, inhibitor, absorbance",> 100000 nM
CC1CN(Cc2ccc(-c3ccc(C(=O)NCC4CCCO4)cn3)cc2)CC(C)O1 (stereo not shown),PFF0160c E182D,"enzyme activity, inhibitor, absorbance",3280 nM
CC[C@H]1NC(=O)[C@@H]2CSC(=N2)[C@@H](Cc2ccccc2)N(C)C(=O)[C@@H]2CCCN2C(=O)[C@H](C(C)C)N(C)C(=O)[C@H](Cc2ccccc2)OC(=O)[C@H](C)[C@@H](C)NC(=O)[C@@H]([C@@H](C)O)NC(=O)[C@@H](CC(C)C)N(C)C(=O)[C@@H]2CSC1=N2,PROC,"enzyme activity, inhibitor",79000 nM
COc1ccccc1C1CN(CCNC(=O)c2nc(C)c[nH]2)Cc2ccccc2O1 (stereo not shown),PFF0160c,"enzyme activity, inhibitor, absorbance",3010 nM
Cc1nc(Nc2ccc(S(F)(F)(F)(F)F)cc2)c2c(C(F)(F)F)noc2n1,PFF0160c,"enzyme activity, inhibitor, absorbance",43 nM
Cc1c(Cc2ccc(C(F)(F)F)nc2)c[nH]c1C(=O)NC(C)c1nc[nH]n1 (stereo not shown),PFF0160c,"enzyme activity, inhibitor, absorbance",> 100000 nM
CCc1nc2nc(C)cc(Nc3ccc4c(c3)OCCO4)n2n1,PFF0160c E182D,"enzyme activity, inhibitor, absorbance",> 10000 nM
COc1cc(Nc2ncc(F)c(Nc3ccc4c(n3)NC(=O)C(C)(C)O4)n2)cc(OC)c1OC,"cGMP-specific 3',5'-cyclic phosphodiesterase (PDE5A, Homo sapiens, UniProt O76074)","enzyme activity, inhibitor",316 nM
CC(CCc1ccccc1)NC(C)C(O)c1ccc(O)cc1 (stereo not shown),"Kappa-type opioid receptor (OPRK1, Homo sapiens, UniProt P41145)","ligand displacement, radioligand",4980 nM
Cc1cc(Nc2ccc3c(c2)CCC3)n2ncnc2n1,PFF0160c E182D,"enzyme activity, inhibitor, absorbance",> 10000 nM
Cc1c(Cc2ccc(C(F)(F)F)nc2)c[nH]c1C(=O)N[C@@H](C)C(N)=O,PFF0160c,"enzyme activity, inhibitor, absorbance",> 100000 nM
Cn1cc(-c2ccc(-n3ccc(OCc4ccc(Cl)cn4)cc3=O)cn2)cn1,PFF0160c E182D,"enzyme activity, inhibitor, absorbance",7020 nM
O=S(=O)(O)c1nc2ccccc2[nH]1,"racE (Bacillus subtilis, UniProt P94556, N75A)","enzyme activity, inhibitor, absorbance",890000 nM
Cc1c(C2(c3ccc(C(F)F)nc3)CC2)c[nH]c1C(=O)NC(C)c1nc[nH]n1 (stereo not shown),PFF0160c,"enzyme activity, inhibitor, absorbance",> 30000 nM
Cc1nc(Nc2ccc(C(F)(F)F)cc2)c2c(C)noc2n1,PFF0160c,"enzyme activity, inhibitor, absorbance",68 nM
Cc1c(Cc2ccc(C(F)(F)F)cc2F)c[nH]c1C(=O)NC(C)c1nc[nH]n1 (stereo not shown),PFF0160c,"enzyme activity, inhibitor, absorbance",350 nM
Cc1nc(Nc2ccc(S(F)(F)(F)(F)F)cc2)c2c(C)noc2n1,PFF0160c,"enzyme activity, inhibitor, absorbance",36 nM
CCCCCNC(=N)N/N=C/c1c[nH]c2ccc(OC)cc12,"5-hydroxytryptamine receptor 2A (HTR2A, Homo sapiens, UniProt P28223)","calcium signal, antagonist, fluorescence",1500 nM
COc1ccc(-n2ccnc2SCC(=O)Nc2cc(C)ccc2C)c(OC)c1,PFF0160c,"enzyme activity, inhibitor, absorbance",324 nM
Cc1nc(NC2Cc3cc(F)c(F)cc3C2)c2c(C(F)(F)F)noc2n1,PFF0160c,"enzyme activity, inhibitor, absorbance",22 nM
